Ki and EC50 data for 22 molecules are collected here from ChEMBL document CHEMBL1148771, “Design and synthesis of HIV-1 protease inhibitors incorporating oxazolidinones as P2/P2' ligands in pseudosymmetric dipeptide isosteres” (J Med Chem, 2007).

The target of one experiment is Protease (Human immunodeficiency virus 1, UniProt Q9YQ12). Put plainly: Inhibition of Wild type HIV1 Protease by FRET based assay.
The subject of experiment [1] is Human immunodeficiency virus 1. In words: Antiviral activity against HIV1 infected MT4 cells by MTT method. The format is functional, organism-based. The settings on record: Human immunodeficiency virus 1, MT4. Put shortly:
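HIV-1 4–3 (100 CCID50) infected MT-4 cells, washed in PBS, seeded at 4 × 10⁴ cells/well in RPMI with 10% FBS. Compound dilutions added in triplicate at 0.5% DMSO final, 5 days at 37 °C, 5% CO₂, mock-infected controls in parallel. MTT added for 4 h, formazan solubilized, absorbance read at 540/690 nm.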

A short description of experiment [2]: Inhibition of HIV1 Protease M3 variant by FRET based assay. Also noted: species or system Human immunodeficiency virus 1.
A short description of experiment [3]: Inhibition of HIV1 Protease M2 variant by FRET based assay. Also noted: species or system Human immunodeficiency virus 1.
The nature of experiment [4]: Inhibition of HIV1 Protease M1 variant by FRET based assay. Also noted: species or system Human immunodeficiency virus 1.

Chain of Protease (Q9YQ12 whole entry): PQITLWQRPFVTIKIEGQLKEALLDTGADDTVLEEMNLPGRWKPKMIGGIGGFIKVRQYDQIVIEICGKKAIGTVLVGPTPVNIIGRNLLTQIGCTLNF

Broadly, the Ki is the equilibrium dissociation constant of an inhibitor or competing ligand from its target. In the case of `O=C(Cc1ccc2c(c1)OCO2)N[C@@H](Cc1ccccc1)[C@@H](O)C[C@H](Cc1ccccc1)NC(=O)[C@@H]1CN(c2ccccc2)C(=O)O1`, the Ki on Protease was 657 nM.
One may read the EC50 as the concentration giving half of the maximal effect. Read a high EC50 as weaker potency. In turn, `Cc1cccc(C)c1OCC(=O)N[C@@H](Cc1ccccc1)[C@@H](O)C[C@H](Cc1ccccc1)NC(=O)[C@H](C(C)C)N1CCCNC1=O` [LOPINAVIR] registered an EC50 in experiment [1] of 10 nM. Besides, the Ki in experiment [2] worked out at 0.9 nM; in experiment [3] it was 0.04 nM; in experiment [4], 6.1 nM.
Turning to `Cc1cccc(C)c1OCC(=O)N[C@@H](Cc1ccccc1)[C@@H](O)C[C@H](Cc1ccccc1)NC(=O)[C@@H]1CN(c2ccccc2)C(=O)O1`, the inhibition constant Ki at Protease is 7.28 nM; in experiment [2] it was 447 nM; in experiment [3], 18.3 nM; in experiment [4], 364 nM.
With `CC(=O)N[C@H](C(=O)N[C@@H](Cc1ccccc1)C[C@H](O)[C@H](Cc1ccccc1)NC(=O)[C@@H]1CN(c2cccc(C(C)=O)c2)C(=O)O1)C(C)C`, the 50% effective concentration (EC50) in experiment [1] worked out at 620 nM. Besides, the inhibitory constant (Ki) in experiment [2] amounted to 122 nM; in experiment [3], 1.67 nM; in experiment [4], 82.3 nM.
With `COC(=O)N[C@H](C(=O)N[C@@H](Cc1ccccc1)C[C@H](O)[C@H](Cc1ccccc1)NC(=O)[C@@H]1CN(c2ccccc2)C(=O)O1)C(C)(C)C`, the Ki at Protease worked out at 3.51 nM; in experiment [2], 392 nM; in experiment [3], 14 nM; in experiment [4], 131 nM. The EC50 in experiment [1] was 1030 nM.
Turning to `Cc1cccc(C)c1OCC(=O)N[C@@H](Cc1ccccc1)[C@@H](O)C[C@H](Cc1ccccc1)NC(=O)[C@@H]1CN(c2cccc(C(F)(F)F)c2)C(=O)O1`, the Ki on Protease was determined as 21.6 nM.
The same measure, in the same setting: with `Cc1cccc(C)c1OCC(=O)N[C@@H](Cc1ccccc1)[C@@H](O)C[C@H](Cc1ccccc1)NC(=O)[C@H]1CN(c2ccccc2)C(=O)O1` the figure was 4730 nM.
In the case of `CC(=O)N[C@H](C(=O)N[C@@H](Cc1ccccc1)C[C@H](O)[C@H](Cc1ccccc1)NC(=O)[C@@H]1CN(c2ccc(F)c(F)c2)C(=O)O1)C(C)C`, the inhibitory constant (Ki) stood at 2.13 nM on Protease, 282 nM in experiment [2], 3.9 nM in experiment [3] and 168 nM in experiment [4]. Also, the EC50 in experiment [1] was 360 nM.
Turning to `CC(=O)N[C@H](C(=O)N[C@@H](Cc1ccccc1)C[C@H](O)[C@H](Cc1ccccc1)NC(=O)[C@@H]1CN(c2cccc(C(F)(F)F)c2)C(=O)O1)C(C)C`, the affinity at Protease corresponds to a Ki of 2.62 nM.
`O=C(N[C@@H](Cc1ccccc1)[C@@H](O)CN(Cc1ccc(-c2ccccn2)cc1)NC(=O)[C@@H]1CN(c2ccccc2)C(=O)O1)[C@@H]1CN(c2ccccc2)C(=O)O1` gave an inhibitory constant (Ki) on Protease of 300 nM.
Take `COC(=O)N[C@H](C(=O)N[C@@H](Cc1ccccc1)[C@@H](O)CN(Cc1ccc(-c2ccccn2)cc1)NC(=O)[C@@H](NC(=O)OC)C(C)(C)C)C(C)(C)C` [ATAZANAVIR]: the results for the Ki in experiment [2], in experiment [3] and in experiment [4] were 0.49 nM, 0.009 nM and 0.33 nM, respectively.
`CC(=O)c1cccc(N2C[C@@H](C(=O)N[C@@H](Cc3ccccc3)[C@@H](O)C[C@H](Cc3ccccc3)NC(=O)COc3c(C)cccc3C)OC2=O)c1`: on Protease, the Ki came to 35.1 nM.
Same read-out and setting: with `COC(=O)N[C@H](C(=O)N[C@@H](Cc1ccccc1)[C@@H](O)CN(CC(C)C)NC(=O)[C@@H]1CN(c2ccccc2)C(=O)O1)C(C)(C)C` the figure was 10.6 nM.
In experiment [1], `CC(C)(C)NC(=O)[C@@H]1C[C@@H]2CCCC[C@@H]2CN1C[C@@H](O)[C@H](Cc1ccccc1)NC(=O)[C@H](CC(N)=O)NC(=O)c1ccc2ccccc2n1` displayed a 50% effective concentration (EC50) of 10 nM. Also, the Ki worked out at 78.4 nM in experiment [2], 1.03 nM in experiment [3] and 89.5 nM in experiment [4].
In turn, `CC(C)CN(C[C@@H](O)[C@H](Cc1ccccc1)NC(=O)O[C@H]1CCOC1)S(=O)(=O)c1ccc(N)cc1` came in with a concentration giving a half-maximal response (EC50) in experiment [1] of 40 nM. In addition, the figures for the inhibition constant (Ki) in experiment [2], in experiment [3] and in experiment [4] were 1.4 nM, 0.21 nM and 0.15 nM, respectively.
On to `CC(=O)c1cccc(N2C[C@@H](C(=O)N[C@@H](Cc3ccccc3)[C@@H](O)CN(Cc3ccc(-c4ccccn4)cc3)NC(=O)[C@@H]3CN(c4cccc(C(C)=O)c4)C(=O)O3)OC2=O)c1`, for which, at Protease, the Ki was found to be 1090 nM.
As to `CC(=O)N[C@H](C(=O)N[C@@H](Cc1ccccc1)C[C@H](O)[C@H](Cc1ccccc1)NC(=O)[C@@H]1CN(c2ccccc2)C(=O)O1)C(C)C`, a half-maximal effect in experiment [1] (EC50) was put at 790 nM. Also, the inhibition constant (Ki) in experiment [2] was found to be 112 nM; in experiment [3], 3.1 nM; in experiment [4], 51.2 nM.
`CC(C)[C@@H](C(=O)N[C@@H](Cc1ccccc1)C[C@H](O)[C@H](Cc1ccccc1)NC(=O)[C@@H]1CN(c2ccccc2)C(=O)O1)N1CCCNC1=O` returned a concentration giving a half-maximal response (EC50) in experiment [1] of 1210 nM. Also, the Ki in experiment [2] came to 185 nM; in experiment [3], 13.9 nM; in experiment [4], 175 nM.
At Protease, `O=C(N[C@@H](Cc1ccccc1)[C@@H](O)C[C@H](Cc1ccccc1)NC(=O)[C@@H]1CN(c2cccc(C(F)(F)F)c2)C(=O)O1)OCc1cccnc1` registered a Ki of 41.1 nM.
At Protease, `CC(=O)c1ccc(N2C[C@@H](C(=O)N[C@@H](Cc3ccccc3)[C@@H](O)C[C@H](Cc3ccccc3)NC(=O)COc3c(C)cccc3C)OC2=O)cc1` showed a Ki of 39.9 nM.
With `COC(=O)N[C@H](C(=O)NN(CC(C)C)C[C@H](O)[C@H](Cc1ccccc1)NC(=O)[C@@H]1CN(c2ccccc2)C(=O)O1)C(C)(C)C`, the inhibitory constant (Ki) turned out to be 7 nM on Protease, 549 nM in experiment [2], 39.2 nM in experiment [3] and 231 nM in experiment [4].
Molecule `Cc1cccc(C)c1OCC(=O)N[C@@H](Cc1ccccc1)C[C@H](O)[C@H](Cc1ccccc1)NC(=O)[C@@H]1CN(c2ccccc2)C(=O)O1` yielded a Ki on Protease of 8.05 nM.
